From ChEMBL document CHEMBL1795271, “7-Alkyl-N(2)-substituted-3-deazaguanines. Synthesis, DNA polymerase III inhibition and antibacterial activity” (Bioorg Med Chem Lett, 2011) come the findings set out here.

By MIC is commonly meant the lowest concentration found to suppress growth. A higher MIC goes with a need for much substance.

Molecules are shown by their SMILES. Values after ≈ are worked out from the molar mass of the structure shown.

Assay [1] has as its system Staphylococcus aureus. Briefly: Antibacterial activity against Staphylococcus aureus Smith infected Swiss-webster mouse assessed as mouse survival at 10 mg/kg, ip administered 15 mins post-infection for 24 hrs relative to control. Type of assay: functional. The note with it: route intraperitoneal. Summed up: (§1)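 Male pathogen-free Swiss–Webster mice, 20–24 g, with free access to food and water. S. aureus Smith grown to log phase at 37 °C in LB, with CFU estimated from OD600. Cells washed in cold broth and injected IP in 0.5 mL broth. Groups of 5 or 10 mice dosed IP 15 min post-infection with vehicle (10% DMSO/peanut oil) or compound in vehicle. Daptomycin 30 mg/Kg in saline served as control.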

In assay [2] the test system is Enterococcus faecalis. The assay can be described thus: Antibacterial activity against Enterococcus faecalis ATCC 29212 after 16 to 24 hrs by twofold serial dilution method. Format: functional.
Assay [3] concerns Staphylococcus aureus. The assay can be described thus: Antibacterial activity against Staphylococcus aureus Smith infected Swiss-webster mouse assessed as mouse survival at 30 mg/kg, ip administered 15 mins post-infection for 24 hrs relative to control. Format: functional. The note with it: route intraperitoneal. Summed up: as §1
In a further assay the test system is Escherichia coli. The assay can be described thus: Antibacterial activity against Escherichia coli J-53 after 16 to 24 hrs by twofold serial dilution method. Type of assay: functional.
In assay [4] the test system is Staphylococcus aureus. The assay can be described thus: Antibacterial activity against Staphylococcus aureus Smith infected Swiss-webster mouse assessed as mouse survival at 60 mg/kg, ip administered 15 mins post-infection for 24 hrs relative to control. Type of assay: functional. The note with it: route intraperitoneal. An outline of the steps:
as §1

The test system of a further assay is Enterococcus faecium. Briefly: Antibacterial activity against Enterococcus faecium ATCC 19434 after 16 to 24 hrs by twofold serial dilution method. Format: functional.
In assay [5] the test system is Staphylococcus aureus. Briefly: Antibacterial activity against methicillin-resistant Staphylococcus aureus ATCC 1094 after 16 to 24 hrs by twofold serial dilution method. Type of assay: functional.
Assay [6] deals with Staphylococcus aureus. The assay can be described thus: Antibacterial activity against Staphylococcus aureus ATCC 13709 (Smith) after 16 to 24 hrs by twofold serial dilution method. Format: functional.
Assay [7] relates to Enterococcus faecalis. Briefly: Antibacterial activity against vancomycin-resistant Enterococcus faecalis after 16 to 24 hrs by twofold serial dilution method.
Assay [8] relates to Staphylococcus aureus. Briefly: Antibacterial activity against Staphylococcus aureus ATCC 25923 after 16 to 24 hrs by twofold serial dilution method. Type of assay: functional.
The next assay has as its system Bacillus subtilis. The assay can be described thus: Antibacterial activity against Bacillus subtilis BD54 after 16 to 24 hrs by twofold serial dilution method. Format: functional.

`CCCCCCCCCC(=O)N[C@@H](Cc1c[nH]c2ccccc12)C(=O)N[C@H](CC(N)=O)C(=O)N[C@@H](CC(=O)O)C(=O)N[C@@H]1C(=O)NCC(=O)N[C@@H](CCCN)C(=O)N[C@@H](CC(=O)O)C(=O)N[C@H](C)C(=O)N[C@@H](CC(=O)O)C(=O)NCC(=O)N[C@H](CO)C(=O)N[C@@H]([C@H](C)CC(=O)O)C(=O)N[C@@H](CC(=O)c2ccccc2N)C(=O)O[C@@H]1C`: the survival at 10 mg/kg in the assay with Staphylococcus aureus [1] was determined as 10%.
For `CC(=O)OCCCCCn1cnc2nc(NCc3ccc(Cl)c(Cl)c3)nc(O)c21`, the MIC was 1.25 µg/mL (≈ 2.85 µM) against Enterococcus faecalis [2]; over 80 µg/mL against Escherichia coli; 1.25 µg/mL (≈ 2.85 µM) with Enterococcus faecium; 1.25 µg/mL (≈ 2.85 µM) in the assay with Staphylococcus aureus [5]; 1.25 µg/mL (≈ 2.85 µM) in the assay with Staphylococcus aureus [6]; 5 µg/mL (≈ 11.4 µM) in the assay with Enterococcus faecalis [7]. The results for the MIC in the assay on Staphylococcus aureus [8] and in the assay with Bacillus subtilis were 2.5 µg/mL (≈ 5.7 µM) and 1.25 µg/mL (≈ 2.85 µM), respectively. Besides, the survival at 30 mg/kg with Staphylococcus aureus [3] came to 50%. Besides, the survival at 60 mg/kg in the assay with Staphylococcus aureus [4] was 80%. Moreover, the survival at 10 mg/kg in the assay on Staphylococcus aureus [1] was 30%.
